# Data as given in ChEMBL document CHEMBL2202986, “Guaianolide sesquiterpene lactones, a source to discover agents that selectively inhibit acute myelogenous leukemia stem and progenitor cells” (J Med Chem, 2012).
# Activity calls are given as the source filed them.
# How the values were obtained:
# Mus musculus = assay: Volume of distribution in mouse at 150 mg/kg, po; assay type: ADME, organism-based; parameters: dose 150 mg/kg, route oral; conditions: in vivo
# Method in brief: (§1)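 Male Kunming mice (20 2 g) were fasted 12 h with water available. An aqueous solution was dosed po (150 mg/kg) or iv (100 mg/kg), n = 5 per route. Blood was drawn from the orbital veins at set times to measure DMAMCL and released MCL. Parameters come from a noncompartmental model and are given as mean with SD.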
# [1] = Induction of apoptosis in CD34+ leukemia stem/progenitor cells assessed as necrotic cells at 10 uM using annexin V/propidium iodide by flow cytometry; assay type: functional, Homo sapiens
# Method in brief: (§2)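 Primary AML patient cells were exposed to 10 μM compound for 18 h in IMDM, then stained with CD34-APC/CD38-PECy7. Annexin-V–FITC/PI was added and incubated for 15 min at room temperature before flow cytometry. Quadrants were defined as Q1 necrotic, Q2 late apoptotic, Q3 early apoptotic and Q4 viable.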
# [2] = Mean retention time (0 to t) in mouse at 150 mg/kg, po; assay type: ADME, organism-based; parameters: dose 150 mg/kg, route oral; conditions: in vivo
# Method in brief: (§3)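 Male Kunming mice (20 2 g), fasted 12 h before dosing with water available, given DMAMCL as an aqueous solution po (n = 5). Blood was drawn from the orbital veins at set times. Plasma DMAMCL and MCL were followed, and parameters came from noncompartmental analysis.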
# [3] = Cytotoxicity against human CD34+ hematopioetic stem cells at 5 uM by immunostaining method; assay type: cell-based
# Method in brief: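 Mononuclear cells were Ficoll-isolated from umbilical cord blood of a normal donor, cryopreserved, then rested in serum-free IMDM for 1 h. Cells were treated for 18 h in IMDM, stained with CD34-APC for 30 min, and labelled with Annexin-V–FITC/PI for 15 min at room temperature. Read by flow cytometry, normalized to vehicle, done in triplicate.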
# [4] = AUC (0 to infinity) in mouse at 150 mg/kg, po; assay type: ADME, organism-based; parameters: dose 150 mg/kg, route oral, time infinity; conditions: plasma; method in brief: as §3
# [5] = AUC (0 to infinity) in mouse at 100 mg/kg, iv; assay type: ADME, organism-based; parameters: time infinity, dose 100 mg/kg, route intravenous; conditions: plasma
# Method in brief: (§4)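 Male Kunming mice (20 2 g), fasted 12 h before dosing with water available, given DMAMCL as an aqueous solution iv (n = 5). Blood was drawn from the orbital veins at set times. DMAMCL and MCL in plasma were measured, and parameters were derived by a noncompartmental model.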
# [6] = Cytotoxicity against human HL60/A cells after 18 hrs by annexin-V labeling-based flow cytometry; assay type: functional, cell-based
# [7] = AUC (0 to t) in mouse at 150 mg/kg, po; assay type: ADME, organism-based; parameters: dose 150 mg/kg, route oral; conditions: plasma; method in brief: as §3
# [8] = Cytotoxicity against human leukemia stem/progenitor cells assessed as viable CD34+CD38- cells at 10 uM after 18 hrs by annexin-V labeling-based flow cytometry relative to control; assay type: functional
# [9] = Half life in mouse at 150 mg/kg, po; assay type: ADME, organism-based; parameters: dose 150 mg/kg, route oral; conditions: in vivo; method in brief: as §3
# [10] = Cmax in mouse at 150 mg/kg, po; assay type: ADME, organism-based; parameters: dose 150 mg/kg, route oral; conditions: in vivo; method in brief: as §3
# [11] = Cytotoxicity against human leukemia cells assessed as cell viability at 10 uM after 18 hrs by annexin-V labeling-based flow cytometry
# [12] = Cmax in mouse at 100 mg/kg, iv; assay type: ADME, organism-based; parameters: dose 100 mg/kg, route intravenous; conditions: in vivo; method in brief: as §4
# [13] = Cytotoxicity against human leukemia stem/progenitor cells assessed as viable CD34+ cells at 10 uM after 18 hrs by annexin-V labeling-based flow cytometry; assay type: functional, CD34+ cell
# [14] = Mean retention time (0 to t) in mouse at 100 mg/kg, iv; assay type: ADME, organism-based; parameters: dose 100 mg/kg, route intravenous; conditions: in vivo; method in brief: as §4
# HL-60 = assay: Cytotoxicity against human HL60 cells after 18 hrs by annexin-V labeling-based flow cytometry; assay type: functional, cell-based; conditions: HL-60, 18 h
# [15] = Cytotoxicity against human leukemia stem/progenitor cells assessed as cell viability at 5 uM after 18 hrs by annexin-V labeling-based flow cytometry; assay type: functional; conditions: in the assay text read “leukemia cells” for “leukemia stem/progenitor cells”, read-out: Activity
# Method in brief: (§5)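 Primary leukemia cells from AML patient blood were treated for 18 h in serum-free IMDM, then stained with CD34-APC and CD38-PECy7 for 30 min. After washing in cold PBS, cells were labelled with Annexin-V–FITC/PI for 15 min at room temperature and read by flow cytometry. Viability of total and CD34⁺ cells was normalized to untreated controls (mean, SD).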
# [16] = Induction of apoptosis in CD34+ leukemia stem/progenitor cells assessed as late apoptotic cells at 10 uM using annexin V/propidium iodide by flow cytometry; assay type: functional, Homo sapiens; method in brief: as §2
# [17] = Volume of distribution in mouse at 100 mg/kg, iv; assay type: ADME, organism-based; parameters: dose 100 mg/kg, route intravenous; conditions: in vivo; method in brief: as §1
# [18] = Total clearance in mouse at 100 mg/kg, iv; assay type: ADME, organism-based; parameters: dose 100 mg/kg, route intravenous; conditions: in vivo; method in brief: as §4
# [19] = Cytotoxicity against human leukemia stem/progenitor cells assessed as viable CD34+ cells at 10 uM after 18 hrs by annexin-V labeling-based flow cytometry relative to control; assay type: functional, CD34+ cell
# [20] = Mean retention time (0 to infinity) in mouse at 100 mg/kg, iv; assay type: ADME, organism-based; parameters: dose 100 mg/kg, route intravenous; conditions: in vivo; method in brief: as §4
# [21] = Induction of apoptosis in CD34+ leukemia stem/progenitor cells assessed as early apoptotic cells at 10 uM using annexin V/propidium iodide by flow cytometry; assay type: functional, Homo sapiens; method in brief: as §2
# [22] = Reduction in colony forming units of leukemia stem/progenitor cells at 5 uM after 15 to 20 days; assay type: functional, Homo sapiens
# Method in brief: (§6)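 Mononuclear cells from AML patient […] were exposed to drug for 18 h in serum-free IMDM, then plated in triplicate in M3434 methylcellulose. Total colonies (CFC-Mix, CFC-GM, CFC-G, CFC-M, BFU-E) were scored by morphology after 15−20 days.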
# [23] = Cytotoxicity against human leukemia stem/progenitor cells assessed as viable CD34+ cells at 5 uM after 18 hrs by annexin-V labeling-based flow cytometry; assay type: functional, CD34+ cell; method in brief: as §5
# [24] = Total clearance in mouse at 150 mg/kg, po; assay type: ADME, organism-based; parameters: dose 150 mg/kg, route oral; conditions: in vivo; method in brief: as §3
# [25] = Mean retention time (0 to infinity) in mouse at 150 mg/kg, po; assay type: ADME, organism-based; parameters: dose 150 mg/kg, route oral; conditions: in vivo; method in brief: as §3
# [26] = Half life in mouse at 100 mg/kg, iv; assay type: ADME, organism-based; parameters: dose 100 mg/kg, route intravenous; conditions: in vivo; method in brief: as §4
# Homo sapiens = assay: Antitumor activity against human leukemia stem/progenitor cells xenografted in NOD/SCID mouse assessed as reduction of CD45+CD33+ cells in spleen compound pretreated for 18 hrs before grafting process measured after 8 weeks; assay type: functional, tissue-based
# Method in brief: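 Fresh primary AML patient cells were exposed for 18 h to saline or compound. Equal numbers of surviving cells were then injected iv into NOD/SCID mice. After 8 weeks the mice were sacrificed, and the spleen CD33⁺CD45⁺ human cells were quantified by flow cytometry, with each animal analysed individually.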
# [27] = Reduction in colony forming units of leukemia stem/progenitor cells at 10 uM after 15 to 20 days; assay type: functional, Homo sapiens; method in brief: as §6
# [28] = Induction of apoptosis in CD34+ leukemia stem/progenitor cells assessed as viable cells at 10 uM using annexin V/propidium iodide by flow cytometry; assay type: functional; conditions: Homo sapiens; read-out: Activity; method in brief: as §2
# [29] = Tmax in mouse at 150 mg/kg, po; assay type: ADME, organism-based; parameters: dose 150 mg/kg, route oral; conditions: in vivo; method in brief: as §3
# [30] = AUC (0 to t) in mouse at 100 mg/kg, iv; assay type: ADME, organism-based; parameters: dose 100 mg/kg, route intravenous; conditions: plasma; method in brief: as §4
# [31] = Antitumor activity against mixed-lineage human leukemia cells xenografted in NOD/SCID mouse assessed as reduction of CD45+CD33+ cells in bone marrow at 100 mg/kg, po qd administered every other day total of seven doses starting from 8 weeks post grafting measured on day 35 (reference value: 9.8 %); assay type: functional, Leukemia cell; parameters: scale not given: the % may be the effect or the level left
# [32] = Antitumor activity against human leukemia stem/progenitor cells xenografted in NOD/SCID mouse assessed as survival rate at 100 mg/kg, po qd administered every other day total of seven doses starting from 8 weeks post grafting measured on day 85; assay type: functional
# Method in brief: (§7)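 NOD/SCID mice were sublethally irradiated (280cGay), then 6−10 h later given primary AML M5 patient cells via tail vein in PBS. From 8 weeks postinoculation, aqueous solution was given orally at 100 mg/kg every other day for seven doses. Survival was followed, Kaplan−Meier, n = 6 per treated group and n = 7 untreated controls. Survivors at day 85 had bone marrow analysed for human CD45⁺CD33⁺ cells.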
# [33] = Antitumor activity against human leukemia stem/progenitor cells xenografted in NOD/SCID mouse assessed as survival time at 100 mg/kg, po qd administered every other day total of seven doses starting from 8 weeks post grafting (reference value: 43 days); assay type: functional; method in brief: as §7
# [34] = Drug degradation in HEPES buffer at pH <5 assessed as release of PTL; assay type: physicochemical
# Method in brief: (§8)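 A 20 μL aliquot of prodrug solution was added to 980 μL HEPES buffer (pH 7.4, or below 5.0) and incubated at 37 °C. Samples were withdrawn over time, and prodrug and released parent were quantified by HPLC (mean, SD, n = 4).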
# [35] = Antitumor activity against mixed-lineage human leukemia cells xenografted in NOD/SCID mouse assessed as inhibition of cancer cell engrafting at 100 mg/kg, po qd administered every other day total of seven doses starting from 8 weeks post grafting measured on day 35; assay type: functional
# Plasma = assay: Drug metabolism in mouse plasma assessed as release of PTL; assay type: ADME, cell-free
# Method in brief: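 A 20 μL aliquot of prodrug solution was added to 980 μL blank mouse plasma and incubated at 37 °C. Prodrug and released parent drug concentrations were measured over time by HPLC (mean, SD, n = 4).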
# [36] = Drug degradation in HEPES buffer at pH 7.4 assessed as release of PTL; assay type: physicochemical; method in brief: as §8
# [37] = Drug degradation in mouse plasma assessed as release of PTL up to 2.5 hrs; conditions: pH 7.4
# [38] = Antitumor activity against human leukemia stem/progenitor cells xenografted in NOD/SCID mouse assessed as reduction of CD45+CD33+ cells in bone marrow at 100 mg/kg, po qd administered every other day total of seven doses starting from 8 weeks post grafting measured on day 85; assay type: functional; parameters: scale not given: the % may be the effect or the level left
# Method in brief: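 NOD/SCID mice, sublethally irradiated (280cGay), received primary AML M5 patient cells via tail vein in PBS 6−10 h later. From 8 weeks after engraftment, aqueous drug was given orally every other day for seven doses. Surviving mice were sacrificed on day 85 post-inoculation, and human CD45⁺CD33⁺ cells in bone marrow were measured by flow cytometry.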
structure (smiles),measurement,setting,value
C=C1C(=O)O[C@H]2[C@H]1CCC(C)=C1CC[C@@](C)(O)[C@@H]12 [MICHELIOLIDE],Vd,Mus musculus,265.27 L/kg
same,Activity,[1],0.127%
same,MRT last,[2],7.59 h
same,Activity,[3],Non-toxic
same,AUC(0-inf),[4],6720 ng·h/mL
same,AUC(0-inf),[5],5850 ng·h/mL
same,IC50,[6],6.2 µM
same,AUC(0-t),[7],6630 ng·h/mL
same,fold change (FC),[8],5.3
same,half-life,[9],7.92 h
same,Cmax,[10],2610 ng/mL
same,viability at 10 µM,[11],8.4%
same,Cmax,[12],10700 ng/mL
same,Activity,[13],2.3%
same,MRT last,[14],1.49 h
same,IC50,HL-60,5.5 µM
same,viability at 5 µM,[15],11.7%
same,Activity,[16],69.4%
same,Vd,[17],533 L/kg
same,clearance,[18],288 mL/min/kg
same,fold change (FC),[19],3.2
same,MRT inf,[20],6.34 h
same,Activity,[21],24.2%
same,CFU,[22],4.5
same,Activity,[23],4.2%
same,CL/F,[24],376 mL/min/kg
same,MRT inf,[25],8.28 h
same,half-life,[26],12.7 h
same,Activity,Homo sapiens,Active
same,CFU,[27],0
same,viability at 10 µM,[28],1.42%
same,Tmax,[29],0.36 h
same,AUC(0-t),[30],5490 ng·h/mL
C=C1C(=O)O[C@@H]2[C@H]3C(C)=CC[C@@]34O[C@@]4(C)CC[C@@H]12 [ARGLABIN],fold change (FC),[8],1.9
same,viability at 10 µM,[11],20%
same,Activity,[13],10.7%
same,fold change (FC),[19],1.8
C/C1=C\CC[C@@]2(C)O[C@@H]2[C@H]2OC(=O)[C@@H](CN(C)C)[C@@H]2CC1.O=C(O)/C=C/C(=O)O [(DIMETHYLAMINO)PARTHENOLIDE FUMARIC ACID SALT],Activity,[31],5.7%
same,survival at 100 mg/kg,[32],17%
same,Survival,[33],66 days
same,Drug degradation,[34],Not Active
same,inhibition in vivo at 100 mg/kg,[35],42%
same,Drug metabolism,Plasma,Active
same,Drug degradation,[36],Active
same,Drug degradation,[37],0.1 µg/mL
same,Activity,[38],35%
